From ChEMBL document CHEMBL4680083, “Identification of Tricyclic Agonists of Sphingosine-1-phosphate Receptor 1 (S1P) Employing Ligand-Based Drug Design” (J Med Chem, 2016)

Experiments:
[1] = molecular target: Sphingosine 1-phosphate receptor 1 (Homo sapiens, UniProt P21453); assay: Agonist activity at human S1P1 expressed in CHO cell membranes assessed as stimulation of [35S]-GTPgamma-S binding measured after 45 mins by liquid scintillation counting method; parameters: species or system Cell membrane
Chain of Sphingosine 1-phosphate receptor 1 (P21453 whole entry): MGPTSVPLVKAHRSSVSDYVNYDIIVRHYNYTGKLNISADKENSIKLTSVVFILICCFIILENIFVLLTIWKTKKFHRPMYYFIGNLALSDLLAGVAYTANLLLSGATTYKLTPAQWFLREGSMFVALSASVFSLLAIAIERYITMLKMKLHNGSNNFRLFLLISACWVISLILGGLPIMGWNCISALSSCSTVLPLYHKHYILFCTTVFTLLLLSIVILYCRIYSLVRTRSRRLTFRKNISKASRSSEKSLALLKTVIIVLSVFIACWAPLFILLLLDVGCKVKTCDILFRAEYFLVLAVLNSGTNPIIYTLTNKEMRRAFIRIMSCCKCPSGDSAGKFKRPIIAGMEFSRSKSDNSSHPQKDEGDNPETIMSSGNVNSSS
Procedure, shortened: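 S1P1/CHO cell membranes at 3 μg protein/well with 3-fold compound dilutions. [35S]GTPγS 0.2 nM final, 45 min at room temperature. Filter-plate capture, water washes, scintillation counting. EC50 taken at 50% of each compound's own Ymax.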

[2] = molecular target: Sphingosine 1-phosphate receptor 3 (Homo sapiens, UniProt Q99500); assay: Agonist activity at human S1P3 expressed in CHO cell membranes assessed as stimulation of [35S]-GTPgamma-S binding measured after 45 mins by liquid scintillation counting method; parameters: species or system Cell membrane
Chain of Sphingosine 1-phosphate receptor 3 (Q99500 whole entry): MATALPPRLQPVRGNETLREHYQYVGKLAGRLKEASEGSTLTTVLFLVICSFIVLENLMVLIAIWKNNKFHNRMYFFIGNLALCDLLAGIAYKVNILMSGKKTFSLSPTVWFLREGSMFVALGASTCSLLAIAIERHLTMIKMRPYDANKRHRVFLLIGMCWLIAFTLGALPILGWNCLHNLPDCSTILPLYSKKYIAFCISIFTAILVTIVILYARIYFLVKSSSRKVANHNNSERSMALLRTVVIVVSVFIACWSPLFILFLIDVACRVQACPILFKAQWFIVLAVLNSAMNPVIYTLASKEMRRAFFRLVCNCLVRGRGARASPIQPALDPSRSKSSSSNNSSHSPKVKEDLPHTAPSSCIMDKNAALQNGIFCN

[3] = Selectivity index, ratio of EC50 for agonist activity at human S1P3 expressed in CHO cell membranes to EC50 for agonist activity at human S1P1 expressed in CHO cell membranes; type: cell-based
[4] = system: Rattus norvegicus; assay: Reduction in circulating lymphocytes count in Lewis rat blood at 1 mg/kg, po measured at 4 hrs by hematology analyzer based analysis; type: functional; parameters: scale not given: the % may be the effect or the level left
Procedure, shortened: (§1)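 Lewis rats were given an oral dose as a solution or suspension in PEG300, with controls receiving vehicle only. Blood was taken by retro-orbital bleeding under isoflurane at 4 and 24 h. Lymphocytes were counted on a hematology analyzer. Reduction is relative to the vehicle group, averaged over the animals in each group (n = 3−4).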

[5] = Plasma concentration in Lewis rat at 1 mg/kg, po measured at 4 hr; type: ADME, organism-based; details: for concentration at 4 h: Lewis, plasma
Procedure, shortened: (§2)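 Lewis rats received a single oral 1.0 mg/kg dose as solution or suspension in PEG300. Blood was drawn retro-orbitally under isoflurane at 4 h and 24 h, within the blood lymphocyte reduction study. n = 3−4 per group, group mean reported.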

[6] = system: Rattus norvegicus; assay: Reduction in circulating lymphocytes count in Lewis rat blood at 1 mg/kg, po measured at 24 hrs by hematology analyzer based analysis; type: functional; parameters: scale not given: the % may be the effect or the level left; procedure, shortened: as §1
[7] = Plasma concentration in Lewis rat at 1 mg/kg, po measured at 24 hrs; type: ADME, organism-based; details: for concentration at 24 h: Lewis, plasma; for concentration / Cp: in vivo, 1 mg/kg, 24 h; for Cp: BLD = below limit of detection; procedure, shortened: as §2
[8] = Ratio of plasma concentration in Lewis rat at 1 mg/kg, po measured at 4 hrs to plasma concentration in Lewis rat at 1 mg/kg, po measured at 24 hrs; type: ADME, organism-based; details: in vivo

Structure (SMILES) | EC50 [1] | EC50 [2] | concentration at 4 h [5] | concentration at 24 h [7] | Ratio [8] | Ratio EC50 [3] | Activity [4] | Activity [6] | also measured
O=C(O)C1CN(Cc2ccc3c(c2)CCc2c-3noc2-c2cccc(C(F)(F)F)c2)C1 | 310 nM | > 63000 nM | – | – | – | > 200 | – | – | –
O=C(O)C1CN(Cc2ccc3c(n2)CCc2c(-c4noc(-c5ccccc5)c4C(F)(F)F)noc2-3)C1 | 17 nM | > 63000 nM | 460 nM | 47 nM | 10 | > 3700 | 76% | 32% | –
O=C(O)C1CN(Cc2ccc3c(c2)CCc2nc(-c4onc(-c5ccccc5)c4C(F)(F)F)oc2-3)C1 | 5.5 nM | 920 nM | 110 nM | 11 nM | 10 | 170 | 62% | 2% | –
Cn1nc(-c2noc(-c3ccccc3)c2C(F)(F)F)c2c1-c1ccc(CN3CC(C(=O)O)C3)cc1CC2 | 21 nM | > 63000 nM | – | – | – | > 3000 | – | – | –
O=C(O)[C@H]1CCCN(CC(O)c2ccc3c(c2)CCc2c-3noc2-c2noc(-c3ccccc3)c2C(F)(F)F)C1 (stereo in doubt; 76) [listing 1 of 2 here] | 26 nM | 16000 nM | – | – | 7 | – | – | – | Activity ([4]; 1 mg/kg, 4 h): 28%; Activity ([6]; 1 mg/kg, 24 h): 20%; concentration [7]: 21 nM
CC(C)Oc1ccc(-c2onc3c2CCc2cc(CN4CC(C(=O)O)C4)ccc2-3)c(C(F)(F)F)c1 | 24 nM | 11000 nM | – | – | – | 460 | – | – | –
CS(=O)(=O)CCNC(=O)C(O)c1ccc2c(c1)CCc1c-2noc1-c1noc(-c2ccccc2)c1C(F)(F)F (stereo in doubt; 77) [listing 1 of 2 here] | – | – | – | – | – | 90 | – | – | –
CC(C)Oc1ccc(-c2onc3c2CCc2cc(CN4CC(C(=O)O)C4)ccc2-3)cc1C#N | 4.6 nM | > 63000 nM | – | – | – | > 14000 | -5% | 12% | Cp ([5]; in vivo, 1 mg/kg, 4 h, BLD = below limit of detection): Bld; Cp [7]: Bld
O=C1NC(=O)C2(CN(Cc3ccc4c(c3)CCc3c-4noc3-c3noc(-c4ccccc4)c3C(F)(F)F)C2)N1 | 51 nM | 23000 nM | – | – | – | 450 | – | – | –
O=C(O)C[C@H]1CCCN(CC(O)c2ccc3c(c2)CCc2c-3noc2-c2noc(-c3ccccc3)c2C(F)(F)F)C1 (stereo in doubt; 73) [listing 1 of 2 here] | 4 nM | 7400 nM | – | – | 1 | – | 70% | – | concentration ([5]; in vivo, 1 mg/kg, 4 h): 190 nM; Activity ([6]; 1 mg/kg, 24 h): 72%; concentration [7]: 160 nM
O=C(O)C1CN(Cc2ccc3c(c2)CCc2nc(-c4onc(-c5ccccc5)c4C(F)(F)F)sc2-3)C1 | 2.4 nM | 12000 nM | 230 nM | 84 nM | 3 | 5000 | 80% | 85% | –
Cn1nc2c(c1-c1noc(-c3ccccc3)c1C(F)(F)F)CCc1cc(CN3CC(C(=O)O)C3)ccc1-2 | 380 nM | > 63000 nM | – | – | – | > 170 | – | – | –
O=C(O)C1CN(Cc2ccc3c(c2)CCCc2c(-c4noc(-c5ccccc5)c4C(F)(F)F)noc2-3)C1 | 31 nM | 12000 nM | – | – | – | 390 | – | – | –
CS(=O)(=O)CCNC(=O)C(O)c1ccc2c(c1)CCc1c-2noc1-c1noc(-c2ccccc2)c1C(F)(F)F (stereo in doubt; 77) [listing 2 of 2 here] | 200 nM | 18000 nM | – | – | – | – | – | – | –
CCOc1ccc(-c2onc3c2CCc2cc(CN4CC(C(=O)O)C4)ccc2-3)cc1OCC | 1.6 nM | 14000 nM | – | – | – | 8800 | – | – | –
O=C(O)C1CN(Cc2ccc(-c3noc(-c4onc(-c5ccccc5)c4C(F)(F)F)n3)cc2)C1 | – | – | 2100 nM | 700 nM | 3 | – | 78% | 91% | –
O=C(O)[C@H]1CCCN(CC(O)c2ccc3c(c2)CCc2c-3noc2-c2noc(-c3ccccc3)c2C(F)(F)F)C1 (stereo in doubt; 76) [listing 2 of 2 here] | – | – | – | – | – | 620 | – | – | –
CS(=O)(=O)CCNC(=O)C(O)c1ccc2c(c1)CCc1c-2noc1-c1noc(-c2ccccc2)c1C(F)(F)F (stereo in doubt; 78) [listing 2 of 2 here] | – | – | – | – | – | 3900 | – | – | –
O=C(O)C[C@H]1CCCN(CC(O)c2ccc3c(c2)CCc2c-3noc2-c2noc(-c3ccccc3)c2C(F)(F)F)C1 (stereo in doubt; 73) [listing 2 of 2 here] | – | – | – | – | – | 1900 | – | – | –
O=C(O)C1CN(Cc2ccc3c(c2)Cc2c-3noc2-c2noc(-c3ccccc3)c2C(F)(F)F)C1 | 6.8 nM | 32000 nM | 21 nM | – | – | 4700 | 14% | 3% | Cp [7]: Bld
O=C(O)C1CN(Cc2ccc3c(c2)OCCc2c(-c4noc(-c5ccccc5)c4C(F)(F)F)noc2-3)C1 | 33 nM | 1600 nM | – | – | – | 48 | – | – | –
O=C(O)[C@H]1CCCN(CC(O)c2ccc3c(c2)CCc2c-3noc2-c2noc(-c3ccccc3)c2C(F)(F)F)C1 (stereo in doubt; 75) [listing 2 of 2 here] | – | – | – | – | – | 62000 | – | – | –
O=C(O)C[C@H]1CCCN(CC(O)c2ccc3c(c2)CCc2c-3noc2-c2noc(-c3ccccc3)c2C(F)(F)F)C1 (stereo in doubt; 74) [listing 2 of 2 here] | – | – | – | – | – | 5200 | – | – | –
O=C(O)C1CN(Cc2ccc3c(c2)CCc2c-3n[nH]c2-c2onc(-c3ccccc3)c2C(F)(F)F)C1 | 190 nM | > 63000 nM | – | – | – | > 330 | – | – | –

Second part, led by results:

EC50 [1] | EC50 [2] | concentration at 4 h [5] | concentration at 24 h [7] | Ratio [8] | Structure (SMILES) | Ratio EC50 [3] | Activity [4] | Activity [6] | also measured
1.3 nM | 1300 nM | 190 nM | 4 nM | 48 | CC1(c2onc(-c3onc4c3CCc3cc(CN5CC(C(=O)O)C5)ccc3-4)c2C(F)(F)F)CC1 | 1000 | 85% | 34% | –
1.6 nM | > 63000 nM | – | – | – | CN1Cc2c(noc2-c2onc(-c3ccccc3)c2C(F)(F)F)-c2ccc(CN3CC(C(=O)O)C3)cc21 | > 39000 | – | – | –
0.21 nM | 13000 nM | 140 nM | – | 3 | O=C(O)[C@H]1CCCN(CC(O)c2ccc3c(c2)CCc2c-3noc2-c2noc(-c3ccccc3)c2C(F)(F)F)C1 (stereo in doubt; 75) [listing 1 of 2 here] | – | – | – | Activity ([4]; 1 mg/kg, 4 h): 76%; Activity ([6]; 1 mg/kg, 24 h): 76%; concentration [7]: 49 nM
1.6 nM | 6200 nM | 190 nM | 26 nM | – | CS(=O)(=O)CCNC(=O)C(O)c1ccc2c(c1)CCc1c-2noc1-c1noc(-c2ccccc2)c1C(F)(F)F (stereo in doubt; 78) [listing 1 of 2 here] | – | 50% | 43% | –
0.33 nM | 1400 nM | 150 nM | 26 nM | 6 | O=C(O)C1CN(Cc2ccc3c(c2)CCc2c-3noc2-c2nsc(-c3ccccc3)c2C(F)(F)F)C1 | 4200 | 82% | 85% | –
1.3 nM | 2800 nM | 110 nM | 50 nM | 2 | CC(C)Cc1ccc(-c2onc3c2CCc2cc(CN4CC(C(=O)O)C4)ccc2-3)cc1C(F)(F)F | 2200 | 74% | 76% | –
1 nM | 1300 nM | 120 nM | 1 nM | 120 | O=C(O)C1CN(Cc2ccc3c(c2)CCc2c-3noc2-c2onc(-c3ccccn3)c2C(F)(F)F)C1 | 1300 | 82% | 69% | –
0.27 nM | 1200 nM | 230 nM | 46 nM | 5 | O=C(O)C1CN(Cc2ccc3c(c2)OCc2c-3noc2-c2noc(-c3ccccc3)c2C(F)(F)F)C1 | 4400 | 87% | 93% | –
1.3 nM | 4400 nM | 34 nM | 8 nM | 4 | O=C(O)C1CN(Cc2ccc3c(c2)CCc2c(-c4onc(-c5ccccc5)c4C(F)(F)F)noc2-3)C1 | 3400 | 66% | 79% | –
1.5 nM | > 3100 nM | 520 nM | 61 nM | 9 | CC(C)Cc1onc(-c2onc3c2CCc2cc(CN4CC(C(=O)O)C4)ccc2-3)c1C(F)(F)F | > 2100 | 86% | 80% | –
0.33 nM | 1700 nM | – | – | 4 | O=C(O)C[C@H]1CCCN(CC(O)c2ccc3c(c2)CCc2c-3noc2-c2noc(-c3ccccc3)c2C(F)(F)F)C1 (stereo in doubt; 74) [listing 1 of 2 here] | – | – | – | concentration ([5]; in vivo, 1 mg/kg, 4 h): 93 nM; Activity ([6]; 1 mg/kg, 24 h): 87%; concentration [7]: 32 nM
